# Activity calls are given as the source filed them. The rule behind the calls is not given here.
# What was measured:
# W256 [1] = assay: Antitumor activity against rat Walker 256 cells intramuscularly allografted in rat assessed as survival rate at 1.56 mg/kg, qd administered for 5 days; type: functional, organism-based; design: dose 1.56 mg/kg
# In short: (§1)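 Rats bearing Walker 256 carcinoma as a solid tumor; lines 1-8 use a cytoxan-resistant Walker 256 subline. Dosed once daily for 5 days. Treated (T) and untreated control (C) groups are compared, and the response is given as T/C percentage, reflecting increase in survival time. Host weight change is the average weight change of the test group minus that of the controls, in grams.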
# L1210 [2] = assay: In vivo antitumor activity against mouse L1210 cells in prognostic scoring system assessed as survival rate at 1.8 mg/kg, qd administered for 9 days; type: functional, organism-based; design: dose 1.8 mg/kg
# In short: (§2)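 L1210 leukaemia in mice, run as an ascites tumour system. Injections were once daily for 9 or 15 days, or as a single dose. Response is the increase in survival time, given as T/C %, treated over untreated controls; a larger value means more activity. Weight change is the treated-group mean minus the control-group mean, in grams.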
# Rattus norvegicus [3] = assay: Toxicity in rat allografted with rat Walker 256 cells intramuscularly assessed as change in body weight at 0.78 mg/kg, qd administered for 5 days; type: organism-based; design: dose 0.78 mg/kg, route intramuscular; conditions: in vivo, im, 120 h
# In short: (§3)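 Walker 256 carcinoma solid-tumour system in rats (parent line, or the line resistant to cytoxan). Dosing was one injection per day for 5 days. Toxicity was taken as the average net body-weight change of the treated group minus the average net weight change of the untreated tumour-bearing controls, in grams.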
# [4] = Therapeutic index, ratio of LD50 for rat allografted with rat Walker 256 cells to ED10 for antitumor activity against rat Walker 256 cells intramuscularly allografted in rat; type: cell-based; conditions: read-out: TI
# In short: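 Therapeutic index is LD50/ED10 in the Walker 256 solid tumour system. ED10 is the dose giving a 10% tumour weight reduction, with values extrapolated from dose-response data.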
# W256 [5] = assay: Antitumor activity against rat Walker 256 cells intramuscularly allografted in rat assessed as tumor growth inhibition at 3.12 mg/kg, qd administered for 5 days relative to control; type: functional; conditions: W256, im, 120 h, route intramuscular, read-out: TGI
# In short: (§4)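 Walker 256 carcinoma grown as a solid tumour in rats, with one injection daily for 5 days. Response is given as T/C %, the treated-group measure over the untreated-control tumour measure; a smaller value means more activity. Host toxicity is the mean net weight change of treated minus control animals, in grams.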
# Musca domestica [6] = assay: Toxicity in male house fly assessed as lowest dose required to cause complete sterility administered in food; type: organism-based; conditions: in vivo, po
# Musca domestica [7] = assay: Toxicity in male house fly assessed as lowest dose required to cause complete sterility administered in sugar; type: organism-based; conditions: in vivo, po
# Rattus norvegicus [8] = assay: Toxicity in rat allografted with rat Walker 256 cells intramuscularly assessed as change in body weight at 3.12 mg/kg, qd administered for 5 days; type: organism-based; design: dose 3.12 mg/kg, route intramuscular; conditions: in vivo, im, 120 h; in short: as §3
# L1210 [9] = assay: In vivo antitumor activity against mouse L1210 cells in prognostic scoring system assessed as tumor growth inhibition at 3 mg/kg, qd administered for 9 days relative to control; type: functional; conditions: L1210, 216 h, read-out: TGI
# L1210 [10] = assay: In vivo antitumor activity against mouse L1210 cells in prognostic scoring system assessed as survival rate at 5 mg/kg, qd administered for 9 days; type: functional, organism-based; design: dose 5 mg/kg; in short: as §2
# [11] = Toxicity in rat allografted with rat Walker 256 cells intramuscularly; type: organism-based
# Rattus norvegicus [12] = assay: Toxicity in rat allografted with rat Walker 256 cells intramuscularly assessed as change in body weight at 1.56 mg/kg, qd administered for 5 days; type: organism-based; design: dose 1.56 mg/kg, route intramuscular; conditions: in vivo, im, 120 h; in short: as §3
# L1210 [13] = assay: In vivo antitumor activity against mouse L1210 cells in prognostic scoring system assessed as survival rate at 3 mg/kg, qd administered for 9 days; type: functional, organism-based; design: dose 3 mg/kg; in short: as §2
# W256 [14] = assay: Antitumor activity against rat Walker 256 cells intramuscularly allografted in rat assessed as survival rate at 6.25 mg/kg, qd administered for 5 days; type: functional, organism-based; design: dose 6.25 mg/kg; in short: as §1
# Rattus norvegicus [15] = assay: Toxicity in rat allografted with rat Walker 256 cells intramuscularly assessed as change in body weight at 6.25 mg/kg, qd administered for 5 days; type: organism-based; design: dose 6.25 mg/kg, route intramuscular; conditions: in vivo, im, 120 h; in short: as §3
# W256 [16] = assay: Antitumor activity against rat Walker 256 cells intramuscularly allografted in rat assessed as survival rate at 3.12 mg/kg, qd administered for 5 days; type: functional, organism-based; design: dose 3.12 mg/kg; in short: as §1
# W256 [17] = assay: Antitumor activity against rat Walker 256 cells intramuscularly allografted in rat assessed as tumor growth inhibition at 6.25 mg/kg, qd administered for 5 days relative to control; type: functional; conditions: W256, im, 120 h, route intramuscular, read-out: TGI; in short: as §4
# W256 [18] = assay: Antitumor activity against rat Walker 256 cells intramuscularly allografted in rat assessed as tumor growth inhibition; type: functional; conditions: W256, im
# In short: (§5)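 Dosed once daily for 5 days. Response is tumor progression in treated (T) versus untreated control (C) animals, expressed as T/C percentage. Host weight change is reported as the average net weight change of the test group minus that of the controls, in grams.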
# W256 [19] = assay: Antitumor activity against rat Walker 256 cells intramuscularly allografted in rat assessed as tumor growth inhibition at 0.78 mg/kg, qd administered for 5 days relative to control; type: functional; conditions: W256, im, 120 h, route intramuscular, read-out: TGI; in short: as §5
# L1210 [20] = assay: In vivo antitumor activity against mouse L1210 cells in prognostic scoring system assessed as survival rate at 1 mg/kg, qd administered for 9 days; type: functional, organism-based; design: dose 1 mg/kg; in short: as §2
# W256 [21] = assay: Antitumor activity against rat Walker 256 cells intramuscularly allografted in rat assessed as tumor growth inhibition at 1.56 mg/kg, qd administered for 5 days relative to control; type: functional; conditions: W256, im, 120 h, route intramuscular, read-out: TGI; in short: as §5
# W256 [22] = assay: Antitumor activity against rat Walker 256 cells intramuscularly allografted in rat assessed as survival rate at 0.78 mg/kg, qd administered for 5 days; type: functional, organism-based; design: dose 0.78 mg/kg; in short: as §1
# W256 [23] = assay: Antitumor activity against cytoxan-resistant rat Walker 256 cells intramuscularly allografted in rat assessed as survival rate at 25 mg/kg, qd administered for 5 days; type: functional, organism-based; design: dose 25 mg/kg; in short: as §1
# L1210 [24] = assay: In vivo antitumor activity against mouse L1210 cells in prognostic scoring system assessed as survival rate at 3 mg/kg, qd administered for 15 days; type: functional, organism-based; design: dose 3 mg/kg; in short: as §2
# W256 [25] = assay: Antitumor activity against cytoxan-resistant rat Walker 256 cells intramuscularly allografted in rat assessed as survival rate at 3 mg/kg, qd administered for 5 days; type: functional, organism-based; design: dose 3 mg/kg; in short: as §1
# W256 [26] = assay: Antitumor activity against cytoxan-resistant rat Walker 256 cells intramuscularly allografted in rat assessed as tumor growth inhibition at 25 mg/kg, qd administered for 5 days relative to control; type: functional; conditions: W256, im, 120 h, route intramuscular, read-out: TGI; in short: as §5
# W256 [27] = assay: Antitumor activity against cytoxan-resistant rat Walker 256 cells intramuscularly allografted in rat assessed as tumor growth inhibition at 12 mg/kg, qd administered for 5 days relative to control; type: functional; conditions: W256, im, 120 h, route intramuscular, read-out: TGI; in short: as §5
# Rattus norvegicus [28] = assay: Toxicity in rat allografted with cytoxan-resistant rat Walker 256 cells intramuscularly assessed as change in body weight at 12 mg/kg, qd administered for 5 days; type: organism-based; design: dose 12 mg/kg, route intramuscular; conditions: in vivo, im, 120 h; in short: as §3
# Rattus norvegicus [29] = assay: Toxicity in rat allografted with cytoxan-resistant rat Walker 256 cells intramuscularly assessed as change in body weight at 6 mg/kg, qd administered for 5 days; type: organism-based; design: dose 6 mg/kg, route intramuscular; conditions: in vivo, im, 120 h; in short: as §3
# L1210 [30] = assay: In vivo antitumor activity against mouse L1210 cells in prognostic scoring system assessed as survival rate at 7 mg/kg, qd administered for 15 days; type: functional, organism-based; design: dose 7 mg/kg; in short: as §2
# W256 [31] = assay: Antitumor activity against rat Walker 256 cells intramuscularly allografted in rat assessed as survival rate at 12 mg/kg, qd administered for 5 days; type: functional, organism-based; design: dose 12 mg/kg; in short: as §1
# L1210 [32] = assay: In vivo antitumor activity against mouse L1210 cells in prognostic scoring system […] at 5 mg/kg, qd administered for 15 days relative to control; type: functional; conditions: L1210, 360 h, read-out: TGI
# Rattus norvegicus [33] = assay: Toxicity in rat allografted with rat Walker 256 cells intramuscularly assessed as change in body weight at 12 mg/kg, qd administered for 5 days; type: organism-based; design: dose 12 mg/kg, route intramuscular; conditions: in vivo, im, 120 h; in short: as §3
# W256 [34] = assay: Antitumor activity against cytoxan-resistant rat Walker 256 cells intramuscularly allografted in rat assessed as survival rate at 6 mg/kg, qd administered for 5 days; type: functional, organism-based; design: dose 6 mg/kg; in short: as §1
# W256 [35] = assay: Antitumor activity against cytoxan-resistant rat Walker 256 cells intramuscularly allografted in rat assessed as tumor growth inhibition at 6 mg/kg, qd administered for 5 days relative to control; type: functional; conditions: W256, im, 120 h, route intramuscular, read-out: TGI; in short: as §5
# Rattus norvegicus [36] = assay: Toxicity in rat allografted with cytoxan-resistant rat Walker 256 cells intramuscularly assessed as change in body weight at 25 mg/kg, qd administered for 5 days; type: organism-based; design: dose 25 mg/kg, route intramuscular; conditions: in vivo, im, 120 h; in short: as §3
# W256 [37] = assay: Antitumor activity against cytoxan-resistant rat Walker 256 cells intramuscularly allografted in rat assessed as tumor growth inhibition at 3 mg/kg, qd administered for 5 days relative to control; type: functional; conditions: W256, im, 120 h, route intramuscular, read-out: TGI; in short: as §5
# W256 [38] = assay: Antitumor activity against rat Walker 256 cells intramuscularly allografted in rat assessed as tumor growth inhibition at 12 mg/kg, qd administered for 5 days relative to control; type: functional; conditions: W256, im, 120 h, route intramuscular, read-out: TGI; in short: as §4
# L1210 [39] = assay: In vivo antitumor activity against mouse L1210 cells in prognostic scoring system assessed as survival rate at 11 mg/kg, qd administered for 15 days; type: functional, organism-based; design: dose 11 mg/kg; in short: as §2
# W256 [40] = assay: Antitumor activity against cytoxan-resistant rat Walker 256 cells intramuscularly allografted in rat assessed as survival rate at 12 mg/kg, qd administered for 5 days; type: functional, organism-based; design: dose 12 mg/kg; in short: as §1
# Rattus norvegicus [41] = assay: Toxicity in rat allografted with cytoxan-resistant rat Walker 256 cells intramuscularly assessed as change in body weight at 3 mg/kg, qd administered for 5 days; type: organism-based; design: dose 3 mg/kg, route intramuscular; conditions: in vivo, im, 120 h; in short: as §3
# L1210 [42] = assay: In vivo antitumor activity against mouse L1210 cells in prognostic scoring system assessed as survival rate at 5 mg/kg, qd administered for 15 days; type: functional, organism-based; design: dose 5 mg/kg; in short: as §2
structure (smiles),measurement,setting,value
C=CCN(CC=C)P(=O)(N1CC1C)N1CC1C (stereo not given),Activity,W256 [1],Active
same,Activity,L1210 [2],Active
same,Activity,Rattus norvegicus [3],-8 g
same,selectivity ratio,[4],9
same,inhibition in vivo at 3.12 mg/kg,W256 [5],0%
same,Activity,Musca domestica [6],0.25%
same,Activity,Musca domestica [7],0.5%
same,Activity,Rattus norvegicus [8],-15 g
same,inhibition in vivo at 3 mg/kg,L1210 [9],172%
same,Activity,L1210 [10],Active
same,LD50,[11],22 mg/kg
same,Activity,Rattus norvegicus [12],-22 g
same,Activity,L1210 [13],Active
same,Activity,W256 [14],Active
same,Activity,Rattus norvegicus [15],-28 g
same,Activity,W256 [16],Active
same,inhibition in vivo at 6.25 mg/kg,W256 [17],3%
same,ED10,W256 [18],3.5 mg/kg
same,inhibition in vivo at 0.78 mg/kg,W256 [19],24%
same,Activity,L1210 [20],Active
same,inhibition in vivo at 1.56 mg/kg,W256 [21],5%
same,Activity,W256 [22],Active
C=CCN(CC=C)P(=O)(N(CC=C)CC=C)N1CC1,Activity,W256 [23],Active
same,Activity,L1210 [24],Active
same,Activity,W256 [25],Active
same,inhibition in vivo at 25 mg/kg,W256 [26],52%
same,inhibition in vivo at 12 mg/kg,W256 [27],66%
same,Activity,Rattus norvegicus [28],-4 g
same,selectivity ratio,[4],30
same,Activity,Rattus norvegicus [29],-7 g
same,Activity,L1210 [30],Active
same,Activity,W256 [31],Active
same,inhibition in vivo at 5 mg/kg,L1210 [32],155%
same,LD50,[11],75 mg/kg
same,Activity,Rattus norvegicus [33],-1 g
same,Activity,W256 [34],Active
same,inhibition in vivo at 6 mg/kg,W256 [35],70%
same,Activity,Rattus norvegicus [36],-28 g
same,inhibition in vivo at 3 mg/kg,W256 [37],84%
same,inhibition in vivo at 12 mg/kg,W256 [38],0%
same,ED10,W256 [18],2.5 mg/kg
same,Activity,L1210 [39],Active
same,Activity,W256 [40],Active
same,Activity,Rattus norvegicus [41],-1 g
same,Activity,L1210 [42],Active

# Reference: ChEMBL document CHEMBL3272018, “Synthesis of aziridinylallylaminophosphine oxides and sulfides as potential adjuvant cancer chemotherapeutic agents” (J Med Chem, 1976)
